From ChEMBL document CHEMBL1144743, “Identification of prostaglandin D2 receptor antagonists based on a tetrahydropyridoindole scaffold” (Bioorg Med Chem Lett, 2008)

Target: T1, Thromboxane A2 receptor (Homo sapiens, UniProt P21731)
T1 sequence (P21731 whole entry): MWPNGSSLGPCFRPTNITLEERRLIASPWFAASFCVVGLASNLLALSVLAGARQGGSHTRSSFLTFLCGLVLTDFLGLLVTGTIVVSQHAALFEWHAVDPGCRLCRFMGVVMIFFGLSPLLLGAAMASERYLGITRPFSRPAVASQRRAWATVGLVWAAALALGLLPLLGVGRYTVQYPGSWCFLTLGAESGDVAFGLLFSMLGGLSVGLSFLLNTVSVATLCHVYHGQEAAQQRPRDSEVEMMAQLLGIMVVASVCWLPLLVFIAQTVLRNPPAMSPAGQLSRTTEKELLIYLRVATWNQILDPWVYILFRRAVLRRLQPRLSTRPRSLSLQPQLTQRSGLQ
Test: Binding affinity to human recombinant TP receptor by radioligand competition binding assay
Conditions: not given
Outline: (§1)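 Radioligand competition binding on recombinant human receptors, DP1 or thromboxane TP receptor; Ki values reported.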

In order of rising Ki:
1. O=C(O)CC1CCn2c1c(Sc1ccc(Cl)cc1)c1ccc(F)cc12 (centres undefined)  17 nM
2. CSC(C)c1cc(F)cc2c1c(Sc1ccc(Cl)cc1)c1n2CCC1CC(=O)O (centres undefined)  27.5 nM
3. CC(C)c1cc(F)cc2c1c(Sc1ccc(Cl)cc1)c1n2CCC1CC(=O)O (centres undefined)  46 nM
4. O=C(O)CC1CCn2c1c(Sc1ccc(Cl)cc1)c1c(C3CC3)cc(F)cc12 (centres undefined)  136 nM
5. CCC(OC)c1cc(F)cc2c1c(Sc1ccc(Cl)cc1)c1n2CCC1CC(=O)O (centres undefined)  200 nM
6. CS(=O)(=O)c1cc(F)cc2c1c(CCc1ccc(Cl)cc1)c1n2CCC1CC(=O)O (centres undefined)  219 nM
7. CS(=O)(=O)c1cc(F)cc2c1c(Sc1ccc(Cl)cc1)c1n2CCC1CC(=O)O (centres undefined)  226 nM
8. CS(=O)(=O)c1cc(F)cc2c1c(Sc1ccc(C(F)(F)F)cc1)c1n2CCC1CC(=O)O (centres undefined)  286 nM
9. CS(=O)(=O)c1cc(F)cc2c1c(C(=O)c1ccc(Cl)cc1)c1n2CCCC1CC(=O)O (centres undefined)  513 nM
10. CS(=O)(=O)c1cc(F)cc2c1c(Sc1ccc3ccccc3c1)c1n2CCC1CC(=O)O (centres undefined)  583 nM
11. CS(=O)(=O)c1cc(F)cc2c1c(C(=O)c1ccc(Cl)cc1)c1n2CCCCC1CC(=O)O (centres undefined)  675 nM
12. CC(c1ccc(Cl)cc1)c1c2n(c3cc(F)cc(S(C)(=O)=O)c13)CCC2CC(=O)O (centres undefined)  3190 nM

Test system: not listed separately
Test: Half life in rat
Type: ADME, organism-based
Conditions: in vivo

Molecule `CS(=O)(=O)c1cc(F)cc2c1c(C(=O)c1ccc(Cl)cc1)c1n2CCCC1CC(=O)O` (centres undefined) has a half-life of 4.4 h.

Target: not listed separately
Test: Binding affinity to human recombinant PGD2 receptor subtype 1 by radioligand competition binding assay
Conditions: not given
Outline: as §1

In order of rising Ki:
1. CCC(OC)c1cc(F)cc2c1c(Sc1ccc(Cl)cc1)c1n2CCC1CC(=O)O (centres undefined)  1.1 nM
2. CS(=O)(=O)c1cc(F)cc2c1c(Sc1ccc3ccccc3c1)c1n2CCC1CC(=O)O (centres undefined)  1.2 nM
3. CS(=O)(=O)c1cc(F)cc2c1c(Sc1ccc(Cl)cc1)c1n2CCC1CC(=O)O (centres undefined)  1.3 nM
4. CS(=O)(=O)c1cc(F)cc2c1c(C(=O)c1ccc(Cl)cc1)c1n2CCCCC1CC(=O)O (centres undefined)  1.4 nM
5. CSC(C)c1cc(F)cc2c1c(Sc1ccc(Cl)cc1)c1n2CCC1CC(=O)O (centres undefined)  1.6 nM
6. CS(=O)(=O)c1cc(F)cc2c1c(Sc1ccc(C(F)(F)F)cc1)c1n2CCC1CC(=O)O (centres undefined)  1.8 nM
7. CC(C)c1cc(F)cc2c1c(Sc1ccc(Cl)cc1)c1n2CCC1CC(=O)O (centres undefined)  2.4 nM
8. CS(=O)(=O)c1cc(F)cc2c1c(C(=O)c1ccc(Cl)cc1)c1n2CCCC1CC(=O)O (centres undefined)  3 nM
9. O=C(O)CC1CCn2c1c(Sc1ccc(Cl)cc1)c1c(C3CC3)cc(F)cc12 (centres undefined)  5.7 nM
10. CC(c1ccc(Cl)cc1)c1c2n(c3cc(F)cc(S(C)(=O)=O)c13)CCC2CC(=O)O (centres undefined)  14.7 nM
11. CS(=O)(=O)c1cc(F)cc2c1c(CCc1ccc(Cl)cc1)c1n2CCC1CC(=O)O (centres undefined)  18.9 nM
12. O=C(O)CC1CCn2c1c(Sc1ccc(Cl)cc1)c1ccc(F)cc12 (centres undefined)  132 nM

Test system: not listed separately
Test: Antagonist activity at PGD2 subtype 1 in human platelet rich plasma assessed as inhibition of PGD2-induced accumulation of cAMP
Type: functional
Conditions: not given
Outline: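 Blood from normal human volunteers; PRP prepared by centrifugation at 150g for 15 min. IBMX added (2 mM final) to block cAMP degradation. PRP samples preincubated 10 min at 37 °C with increasing compound concentrations in DMSO before PGD2 challenge. Reaction stopped with ethanol to lyse cells and extract cAMP. IC50 reported.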

In order of falling IC50:
1. CS(=O)(=O)c1cc(F)cc2c1c(Sc1ccc3ccccc3c1)c1n2CCC1CC(=O)O (centres undefined)  40 nM
2. CS(=O)(=O)c1cc(F)cc2c1c(Sc1ccc(C(F)(F)F)cc1)c1n2CCC1CC(=O)O (centres undefined)  29.2 nM
3. CS(=O)(=O)c1cc(F)cc2c1c(Sc1ccc(Cl)cc1)c1n2CCC1CC(=O)O (centres undefined)  10.4 nM
4. CC(C)c1cc(F)cc2c1c(Sc1ccc(Cl)cc1)c1n2CCC1CC(=O)O (centres undefined)  8.6 nM
5. CCC(OC)c1cc(F)cc2c1c(Sc1ccc(Cl)cc1)c1n2CCC1CC(=O)O (centres undefined)  6.7 nM
6. CS(=O)(=O)c1cc(F)cc2c1c(C(=O)c1ccc(Cl)cc1)c1n2CCCCC1CC(=O)O (centres undefined)  5.2 nM
7. CS(=O)(=O)c1cc(F)cc2c1c(C(=O)c1ccc(Cl)cc1)c1n2CCCC1CC(=O)O (centres undefined)  4.6 nM
8. CSC(C)c1cc(F)cc2c1c(Sc1ccc(Cl)cc1)c1n2CCC1CC(=O)O (centres undefined)  4.1 nM

Test system: not listed separately
Test: Bioavailability in rat
Type: ADME, organism-based
Conditions: in vivo

Molecule `CS(=O)(=O)c1cc(F)cc2c1c(C(=O)c1ccc(Cl)cc1)c1n2CCCC1CC(=O)O` (centres undefined) has a bioavailability of 100%.
